In ChEMBL document CHEMBL2331491, “Novel imidazophenoxazine-4-sulfonamides: their synthesis and evaluation as potential inhibitors of PDE4” (Bioorg Med Chem, 2013):
One block for each compound: values may come before it.

Columns and labels:
[1] = target: T1, 3',5'-cyclic-AMP phosphodiesterase 4B (Homo sapiens, UniProt Q07343); assay: Inhibition of PDE4B1 (unknown origin) expressed in sf9 cells using cAMP as substrate preincubated at 30 uM for 15 mins before substrate addition measured after 1 hr by luminescence assay
Method in brief: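 His-tagged PDE4B1 was expressed in baculovirus-infected Sf9 cells (lysed 48 h post infection) and purified on Ni-NTA. 10 ng of enzyme was preincubated 15 min with compound or DMSO vehicle, then given cAMP substrate for 1 h. The reaction was stopped and detection reagent added for 10 min in the dark before reading luminescence. % inhibition = (RLU vehicle − RLU inhibitor)/RLU vehicle × 100, at a single screening concentration.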

[2] = target: T1, 3',5'-cyclic-AMP phosphodiesterase 4B; assay: Inhibition of PDE4B1 (unknown origin) expressed in sf9 cells using cAMP as substrate preincubated for 15 mins before substrate addition measured after 1 hr by luminescence assay
Method in brief: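 Ni-NTA-purified His-tagged PDE4B1 from baculovirus-infected Sf9 cells was used at 10 ng per reaction. Enzyme was preincubated 15 min with compound (9 concentrations) or DMSO, then cAMP for 1 h. After stop solution and 10 min detection reagent in the dark, luminescence was read. % inhibition was taken versus vehicle RLU. IC50 came from nonlinear regression of the dose-response curve and is given as mean ± SD.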

T1 sequence (Q07343 whole entry): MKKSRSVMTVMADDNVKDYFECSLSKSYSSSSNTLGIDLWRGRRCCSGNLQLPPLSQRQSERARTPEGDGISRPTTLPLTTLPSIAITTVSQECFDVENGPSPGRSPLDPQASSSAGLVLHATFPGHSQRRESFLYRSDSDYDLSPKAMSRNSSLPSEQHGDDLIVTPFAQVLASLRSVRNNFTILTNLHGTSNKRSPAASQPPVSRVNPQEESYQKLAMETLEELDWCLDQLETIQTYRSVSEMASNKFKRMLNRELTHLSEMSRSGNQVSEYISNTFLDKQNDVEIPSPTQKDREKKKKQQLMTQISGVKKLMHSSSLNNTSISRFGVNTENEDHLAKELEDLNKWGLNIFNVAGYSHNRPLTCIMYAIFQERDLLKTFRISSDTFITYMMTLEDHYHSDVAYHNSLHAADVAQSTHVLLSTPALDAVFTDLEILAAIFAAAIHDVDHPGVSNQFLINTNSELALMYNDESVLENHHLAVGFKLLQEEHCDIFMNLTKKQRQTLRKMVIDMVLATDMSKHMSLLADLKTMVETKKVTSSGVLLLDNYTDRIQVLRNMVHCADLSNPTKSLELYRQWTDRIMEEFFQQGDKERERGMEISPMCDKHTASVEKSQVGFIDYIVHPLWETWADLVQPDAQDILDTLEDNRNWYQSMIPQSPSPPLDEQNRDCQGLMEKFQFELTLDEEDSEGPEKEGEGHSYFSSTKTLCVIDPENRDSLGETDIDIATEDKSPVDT

Compound: COc1ccc(-c2nc3cc(S(N)(=O)=O)cc4c3n2-c2ccccc2O4)cc1
inhibition [1]: 66.5%

Compound: CCN(CC)c1ccc(-c2nc3cc(S(N)(=O)=O)cc4c3n2-c2ccccc2O4)c(O)c1
inhibition [1]: 19.7%

Compound: NS(=O)(=O)c1cc2c3c(c1)nc(-c1ccccc1Br)n3-c1ccccc1O2
inhibition [1]: 81%

Compound: NS(=O)(=O)c1cc2c3c(c1)nc(-c1ccccc1Cl)n3-c1ccccc1O2
inhibition [1]: 76.3%

Compound: NS(=O)(=O)c1cc2c3c(c1)nc(-c1c(Cl)cccc1Cl)n3-c1ccccc1O2
inhibition [1]: 80.2%

Compound: NS(=O)(=O)c1cc2c3c(c1)nc(-c1ccccc1O)n3-c1ccccc1O2
IC50 [2]: 3.31 µM
inhibition [2]: Dose-dependent effect
inhibition [1]: 89.3%

Compound: NS(=O)(=O)c1cc2c3c(c1)nc(-c1cc(Br)ccc1F)n3-c1ccccc1O2
IC50 [2]: 0.53 µM
inhibition [2]: Dose-dependent effect
inhibition [1]: 92.9%

Compound: COc1cc(-c2nc3cc(S(N)(=O)=O)cc4c3n2-c2ccccc2O4)ccc1O
inhibition [1]: 82.4%

Continued, values first:

inhibition [1]: 88.8%
Compound: NS(=O)(=O)c1cc2c3c(c1)nc(-c1ccc(O)cc1)n3-c1ccccc1O2

inhibition [1]: 79.7%
Compound: NS(=O)(=O)c1cc2c3c(c1)nc(-c1ccccc1)n3-c1ccccc1O2

IC50 [2]: 1.23 µM
inhibition [2]: Dose-dependent effect
inhibition [1]: 89.7%
Compound: NS(=O)(=O)c1cc2c3c(c1)nc(-c1cccc(Br)c1)n3-c1ccccc1O2

inhibition [1]: 66.8%
Compound: NS(=O)(=O)c1cc2c3c(c1)nc(-c1cccc([N+](=O)[O-])c1)n3-c1ccccc1O2

inhibition [1]: 80.3%
Compound: NS(=O)(=O)c1cc2c3c(c1)nc(-c1ccc(Cl)cc1)n3-c1ccccc1O2

inhibition [1]: 87.6%
Compound: NS(=O)(=O)c1cc2c3c(c1)nc(-c1cccc(O)c1)n3-c1ccccc1O2
